Screening results (PubChem BioAssay)
T cruzi repl – T. cruzi replication inhibition; T. cruzi beta-gal in NIH3T3, luminescence, 90 h; inhibition, % (concentration not given with the values); 300,000 compounds, 1.4% hits; AID 1885;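 active means mean inhibition across valid replicates above about 55%, limit read from the data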;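 further: signal also drops with host cell toxicity which is not excluded here; 0% = plate median of DMSO wells and 100% = zero luminescence signal; higher percent means less beta-gal luminescence so fewer parasites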
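System: Mouse NIH/3T3 fibroblasts infected with β-gal-expressing T. cruzi Tulahuen C4 | Quantity: NIH/3T3 cells, 5,000 per well | Reagent: 5000 reporter trypomastigotes per well | Dosing: Compound pinned at 50 nL/well, DMSO | Schedule: 3 h host attachment, then at least 90 h co-culture | Detection: GalScreen luminescence, 60 min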
CSC inhib – cancer stem cell inhibition. inhibition, % at 7.5 µM. cancer stem cell-like cells viability, luminescence. 300,000 compounds, 1.1% hits. AID 2717; in the data active means inhibition above about 75%; tested in HMLE shEcad cells
Beta cell apopt – blocks beta cell apoptosis | INS-1E cytokine-induced death, ATP luminescence, 48 h; percent of positive-control rescue, neutral wells zero | protection from apoptosis, % (concentration not given with the values) | 300,000 compounds, 0.8% hits;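 active means Every replicate reaches about 75%, or at least half do and their mean reaches it too, limit read from the data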;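 further: 0% = cytokine-treated negative control wells and 100% = positive control rescue; higher means more ATP so stronger rescue from cytokine killing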
Mot1-301 SUMO – blocks SUMOylation pathway, rescuing yeast Mot1-301 growth; S. cerevisiae Mot1-301 growth rescue, ATP luminescence, 38.5C; percent above DMSO median, 100 means doubled; growth rescue, % at 18.8 µM; 320,000 compounds, 1% hits;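 active means every valid replicate shows activation above 250% relative to neutral control wells; inactive means the rest, any valid replicate at or below 250%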;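 further: OY570 slx delta 5 strain wells were the positive control but not used for scaling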
WT yeast gro inh – growth inhibition of WT yeast, mitochondrial fusion screen. mitochondrial fusion phenotypic screen, WT strain. inhibition, % at 10 µM. 190,000 compounds, 2.1% hits. AID 1362; in the data active means inhibition above about 58%; tested in S. cerevisiae
Efflux pump mplx – blocks antifungal efflux pumps in multiplex yeast assay; inhibition, % at 10 µM; S. cerevisiae Candida pump triplex, Nile Red efflux; 330,000 compounds, 0.44% hits;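 active means plate passing quality check with inhibition over a set limit, or well fluorescence over plate mean plus 4 SD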;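 further: Nile Red retained in pooled yeast measured as flow cytometry median fluorescence; 0% = buffer negative control and 100% = Enniatin B positive control; higher means more Nile Red kept so more efflux inhibition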
The depositor's hits bear a star; · = not tested or not shown. Hits are enriched below; roughly 4.8% of the tested compounds scored in any of these assays.

SMILES	T cruzi repl	CSC inhib	Beta cell apopt	Mot1-301 SUMO	WT yeast gro inh	Efflux pump mplx
COC(=O)C1=C(c2ccccc2OCc2ccccc2)C[C@@H]2CC[C@H]1N2C(=O)NCc1cccc(C(F)(F)F)c1	·	19	-1	5	·	0
O=C(CSC1c2ccccc2-c2ccccc21)N/N=C/c1ccc(C(=O)O)cc1	-24	-9	-6	26	-5	0
[N-]=[N+]=NC1C[C@H](n2ccc(=O)[nH]c2=O)O[C@@H]1CO (stereo not given in full)	-18	-8	-9	-3	-4	0
CC(=O)O[C@H]1CC[C@@]2(C)C(=CC[C@@H]3[C@@H]2CC[C@]2(C)C(=O)CC[C@@H]32)C1	·	32	2	483*	·	0
COC(=O)C1=C(c2ccc(F)cc2OCc2ccccc2)C[C@@H]2CC[C@H]1N2C(=O)N1CCC(O)CC1	·	-11	-3	13	·	0
Clc1cc(Cl)c(-c2cc(Cl)c(Cl)cc2Cl)cc1Cl	·	27	-5	-25	·	0
CCCCCc1nc2c(c(=O)c3ccccc3n2C)c(=O)n1C1CCCCCC1	51	149*	111*	22	97*	1
CN1CCN(c2cc(N3CCCC3)c([N+](=O)[O-])cc2F)CC1	33	-13	-1	332*	18	0
Clc1ccc2c(c1)C(c1ccccc1Cl)=NCc1nnc(N3CCN(CCOc4ccccc4)CC3)n1-2	44	-10	1	346*	60*	0
O=c1[nH]c(=O)n(Cc2ccc(F)cc2)c(O)c1/C=N/Nc1ccccc1	26	79*	3	133	·	0
O=c1[nH]c(=O)n(CCC2=CCCCC2)c(O)c1/C=N/Nc1ccccc1	31	97*	0	291*	21	0
Clc1ccc2c(c1)C(c1ccccc1Cl)=NCc1nnc(N3CCN(CCSc4ccccc4)CC3)n1-2	30	13	1	240	76*	0
O=c1c2ccccc2nc(-c2ccco2)n1-c1ccc(Br)cc1	21	45	0	-13	·	0
CC(C)(C)c1cc(C=C(C#N)C#N)cc(C(C)(C)C)c1O	·	81*	117*	-5	·	0
CCC(=O)c1ccc(OCC(=O)N2CCN(CC(=O)Nc3ccccc3C(F)(F)F)CC2)cc1	·	-17	-1	8	·	0
O=C(CSC1c2ccccc2-c2ccccc21)N/N=C/c1ccccc1O	60*	83*	87*	19	8	0
COC(=O)C1=C(c2cc3ccccc3s2)C[C@@H]2CC[C@H]1N2C(=O)NCc1ccc(C(F)(F)F)cc1	57*	60	-1	-10	·	0
O=c1[nH]sc2cc(F)ccc12	87*	·	·	·	73*	·
Cc1cccc(-n2c(-c3ccccc3)nc3ccccc3c2=O)n1	-1	-11	-4	-7	-18	0
O=P(Nc1cccc(Cl)c1)(Oc1ccccc1)Oc1ccccc1	17	19	-1	-3	79*	0
Cc1cc(OCC(=O)NCc2ccc(S(N)(=O)=O)cc2)c2c3c(c(=O)oc2c1)CCC3	-5	4	1	-6	·	0
C[n+]1c(-c2ccccc2)c2cc(N)ccc2c2ccc(N)cc21	62*	44	97*	116	·	8.5*
COc1cccc(NP(=O)(Oc2ccccc2)Oc2ccccc2)c1	-70	99*	7	-17	21	-9
O=P(Nc1cccnc1)(Oc1ccccc1)Oc1ccccc1	5	-9	1	-10	-9	0
CC[C@H](C)[C@@H]1O[C@@]2(C=CC1C)CC1C[C@@H](CC=C(C)C(O[C@H]3CC(OC)C(O[C@H]4CC(OC)C(O)C(C)O4)C(C)O3)C(C)C=CC=C3CO[C@@H]4C(O)C(C)=C[C@@H](C(=O)O1)[C@]34O)O2 (stereo not given in full)	·	103*	17	-8	·	0
CC(C)(C)C(=O)O[C@H]1CC[C@@]2(C)C(=CC(=O)C3C2CC[C@]2(C)C(=O)CCC32)C1 (stereo not given in full)	·	13	5	14	·	0
CN1CCN(Cc2nnc3n2-c2ccc(Cl)cc2C(c2ccccc2)=NC3)CC1	-8	-12	-2	3	7	0
O=C(Cn1ncn2c(cc3cc(F)ccc32)c1=O)N1CCC2(CC1)OCCO2	-4	1	-1	9	·	0
COc1ccc(C[C@H]2NC[C@H](O)[C@H]2OC(C)=O)cc1	44	79*	51	71	·	0
